Experimental data published in ChEMBL document CHEMBL4808167, “Design, Synthesis, and Evaluation of Small Molecule Gαq/11 Protein Inhibitors for the Treatment of Uveal Melanoma” (J Med Chem, 2021).
Active and inactive are the calls of the source. The calls are words filed in the database; no cut-off is given here.

Tests used:
[1] = biological target: T1, GNAQ/GNA11 (Homo sapiens) (UniProt P50148+P29992); assay: Inhibition of Galphaq/11 (unknown origin) expressed in CHO cells coexpressing M1 receptor assessed as reduction in carbachol-induced IP1 accumulation at 10 uM preincubated for 1 hr followed by carbachol stimulation and measured after 1 hr by HTRF assay relative to control; type: cell-based; conditions: time 2.0 hrs
[2] = (§1) Antiproliferative activity against human 92.1 cells assessed as inhibition of cell growth after 72 hrs by CCK8 assay; type: functional, cell-based; conditions: Homo sapiens, 921, 72 h
Summary of the method: (§2)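 92.1 or MP41 cells in RPMI-1640 with 10% FBS were seeded at 3 × 10³ cells/well. Exposed to serial concentrations for 72 h at 37 °C, 5% CO₂. CCK-8 added for 1−4 h, absorbance read at 450 nm. IC₅₀ from concentration−response curve fit, mean ± SD.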

921 = assay: as §1; type: functional, cell-based; summary of the method: as §2
CHO = assay: Cytotoxicity against chinese hamster CHO cells overexpressing M1 receptor assessed as cell viability upto 20 uM for 24 hrs by CCK8 assay; type: cell-based, Cricetulus griseus
Summary of the method: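 CHO cells stably expressing the M₁ receptor were treated with a range of compound concentrations for 2 h or 24 h. Viability measured by CCK-8 and given as percentage. Mean ± SD of three independent experiments.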

[3] = biological target: T1, GNAQ/GNA11 (Homo sapiens); assay: Inhibition of Galphaq/11 (unknown origin) expressed in HEK293 cells cotransfected with AT1R assessed as inhibition of Ang-II induced calcium release at 100 uM preincubated for 30 mins followed by Ang-II addition by Fluo-4AM dye based fluorescence assay; type: cell-based
Summary of the method: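 HEK293 cells transfected with AT₁R, washed in HBSS with 0.1% BSA and loaded with Fluo-4 AM for 1 h at 37 °C. Washed, then pretreated with compound at 100 μM for 30 min. AngII at varying concentrations added 20 s into the fluorescence recording. Mean ± SD, n = 3.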

[4] = Induction of apoptosis in human MP41 cells assessed as viable cells at 15 uM after 48 hrs by Annexin-V-FITC/propidium iodide staining based flow cytometry (reference value: 93.6%); type: functional; conditions: read-out: Activity
[5] = Induction of apoptosis in human MP41 cells assessed as necrotic cells at 15 uM after 48 hrs by Annexin-V-FITC/propidium iodide staining based flow cytometry (reference value: 0.11%); type: functional
[6] = Induction of apoptosis in human MP41 cells assessed as viable cells at 30 uM after 48 hrs by Annexin-V-FITC/propidium iodide staining based flow cytometry (reference value: 93.6%); type: functional; conditions: read-out: Activity
[7] = Induction of apoptosis in human MP41 cells assessed as late apoptotic cells at 30 uM after 48 hrs by Annexin-V-FITC/propidium iodide staining based flow cytometry (reference value: 3.28%); type: functional
MP41 [8] = assay: Inhibition of colony formation in human MP41 cells at 5 to 15 uM after 9 days by crystal violet staining based light microscopic analysis; type: functional, cell-based; conditions: dose 5-15 µM, time 9.0 day
Summary of the method: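 Cells seeded 4 × 10³/well, incubated overnight at 37 °C, 5% CO₂, then exposed to compound for 9 days until colonies visible, medium and inhibitor replaced every 3 days. Fixed in 4% paraformaldehyde 15 min, crystal violet-stained 30 min, colonies counted. Repeated twice.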

MP41 [9] = assay: Inhibition of cell migration in human MP41 cells at 15 uM incubated for 48 hrs by transwell migration assay; type: functional, cell-based
Summary of the method: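 Transwell migration: 92.1 and MP41 cells (RPMI-1640, 10% FBS) seeded 1 × 10⁴/well in upper chamber in serum-free medium, 20% FBS medium below; overnight at 37 °C, then compound for 48 h. Non-migrated cells swabbed off; lower cells crystal violet-stained 30 min, counted by light microscopy. Mean SD of three independent experiments.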

[10] = Toxicity in nude BALB/c mouse xenografted with human MP41 cells assessed as morphological changes in heart tissue at 10 to 30 mg/kg, ip administered once daily for 21 days and measured every 3 days by HE staining based assay; type: organism-based; conditions: in vivo, 504 h, dose 10-30 mg/kg, time 21 day
Summary of the method: (§3)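 Nude BALB/c mice bearing serially passaged MP41 tumour slices (tertiary recipients, n = 8/group, randomized) dosed ip daily for 21 days at 10 or 30 mg/kg/d or vehicle. Body weight monitored every 3 days. Tissues collected at sacrifice, fixed in 4% paraformaldehyde 24 h, paraffin-embedded, H&E stained, viewed at ×100.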

[11] = Toxicity in nude BALB/c mouse xenografted with human MP41 cells assessed as morphological changes in lung tissue at 10 to 30 mg/kg, ip administered once daily for 21 days and measured every 3 days by HE staining based assay; type: organism-based; conditions: in vivo, 504 h, dose 10-30 mg/kg, time 21 day; summary of the method: as §3
[12] = biological target: T1, GNAQ/GNA11 (Homo sapiens); assay: Inhibition of Galphaq/11 in human 921 cells assessed as reduction in ERK phosphorylation at 15 to 30 uM after 48 hrs by Western blot analysis; type: cell-based; conditions: b, dose 15-30 µM
Summary of the method: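 92.1 and MP41 cells plated overnight, then exposed to compound 48 h. Lysed in ice-cold buffer and protein quantified by BCA. Resolved on 8−12% SDS−PAGE and transferred to PVDF. Probed for p-YAP Ser127, total YAP, p-ERK1/2 Thr202/Tyr204 and total ERK1/2, with GAPDH as loading control. ECL detection, triplicate.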

[13] = biological target: T1, GNAQ/GNA11 (Homo sapiens); assay: Inhibition of Galphaq/11 in human MP41 cells xenografted mouse tumor tissue assessed as inhibition of ERK phosphorylation at 10 to 30 mg/kg, ip administered for 21 consecutive days by Western blot analysis; type: organism-based; conditions: dose 10-30 mg/kg, time 21.0 day
Summary of the method: (§4)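 MP41 xenograft tumours from mice given 10 or 30 mg/kg/day ip for 21 consecutive days were analysed by Western blot. Probed for p-YAP, YAP, p-ERK and ERK, with GAPDH as loading control. Representative of triplicate experiments.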

[14] = biological target: T1, GNAQ/GNA11 (Homo sapiens); assay: Inhibition of Galphaq/11 in human MP41 cells xenografted mouse tumor tissue assessed as induction of YAP phosphorylation at 10 to 30 mg/kg, ip administered for 21 consecutive days by Western blot analysis; type: organism-based; conditions: dose 10-30 mg/kg, time 21.0 day; summary of the method: as §4
[15] = Half life in ICR mouse at 10 mg/kg, iv measured upto 24 hrs by LC-MS/MS analysis; type: ADME, organism-based; conditions: in vivo
Summary of the method: (§5)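 Single dose in male ICR mice, 10 mg/kg iv or 30 mg/kg po, dissolved in 5% DMSO/95% saline. Blood drawn by catheter at 0, 5, 15, 30 min and 1, 2, 4, 6, 8, 24 h. Plasma spun 6800g 6 min at 2−8 °C, stored −80 °C, quantified by LC−MS/MS. Noncompartmental parameters, mean ± SD, n = 6.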

[16] = AUC(0 to t) in ICR mouse at 30 mg/kg, po measured upto 24 hrs by LC-MS/MS analysis; type: ADME, organism-based; set-up: route oral, dose 30 mg/kg, time <=24; conditions: in vivo; summary of the method: as §5
[17] = MRT(0 to t) in ICR mouse at 10 mg/kg, iv measured upto 24 hrs by LC-MS/MS analysis; type: ADME, organism-based; conditions: in vivo
Summary of the method: (§6)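 Single-dose PK in male ICR mice (n = 6): 10 mg/kg iv or 30 mg/kg po, vehicle 5% DMSO/95% saline. Blood (30 μL) by catheter at 0, 5, 15, 30 min and 1, 2, 4, 6, 8, 24 h; plasma by centrifugation, stored −80 °C, measured by LC–MS/MS. Parameters from noncompartmental analysis, mean SD.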

[18] = Oral bioavailability in ICR mouse at 30 mg/kg measured upto 24 hrs by LC-MS/MS analysis; type: ADME, organism-based; conditions: in vivo; summary of the method: as §6

inhibition [1]: 36.5% | Activity [3]: Active | inhibition [12]: Active | inhibition [13]: Active | inhibition [14]: Active | half-life [15]: 1.17 h | AUC(0-t) at 24 h [16]: 5940 ng·h/mL | MRT last at 24 h [17]: 0.93 h | bioavailability [18]: 92.6%
SMILES: CC[C@@H](C)[C@H](N)C(=O)N1CCn2cc(-c3ccccc3)nc2[C@@H]1CC1CCCCC1
IC50 [2]: 10.1 µM | Activity 921: Dose-Dependent Effect | Activity (CHO): Non-Toxic | viability at 15 µM [4]: 90.2% | Activity [5]: 0.09% | viability at 30 µM [6]: 75.7% | Activity [7]: 6.16% | inhibition (MP41 [8]): Active | inhibition (MP41 [9]): Active | Activity [10]: Non-Toxic | Activity [11]: Non-Toxic
